Converted amounts (≈) assume the structure as drawn. One block for each compound: values may come before it.
Tests used:
Assay type in all cases: functional
Neisseria gonorrhoeae [1] = assay: Antibacterial activity against Neisseria gonorrhoeae WHO C
How it was run: (§1)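 Agar dilution MIC. Strains were cultured on GC agar with 2% v/v Vitox and 1% haemoglobin. Suspensions of 10^5 CFU/mL were spotted in duplicate onto the same supplemented GC agar containing various compound concentrations, then incubated 24-48 h at 37°C in 5% CO2. The MIC is the lowest concentration inhibiting growth, from at least three independent experiments.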

Acinetobacter baumannii [2] = assay: Antibacterial activity against Acinetobacter baumannii 140
How it was run: (§2)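 Broth microdilution MIC following CLSI guidelines. Strains were grown on Mueller-Hinton agar beforehand. The MIC is the lowest compound concentration that inhibits bacterial growth, determined at least three times in independent experiments.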

Neisseria gonorrhoeae [3] = assay: Antibacterial activity against Neisseria gonorrhoeae WHO G; how it was run: as §1
Neisseria gonorrhoeae [4] = assay: Antibacterial activity against Neisseria gonorrhoeae WHO Z; how it was run: as §1
Staphylococcus aureus [5] = assay: Antibacterial activity against Staphylococcus aureus ATCC 29213; how it was run: as §2
Neisseria gonorrhoeae [6] = assay: Antibacterial activity against Neisseria gonorrhoeae ATCC 19424; how it was run: as §1
Neisseria gonorrhoeae [7] = assay: Antibacterial activity against Neisseria gonorrhoeae WHO A; how it was run: as §1
Staphylococcus aureus [8] = assay: Antibacterial activity against methicillin-resistant Staphylococcus aureus 196
How it was run: (§3)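 Strains grown on Mueller-Hinton agar. MIC by broth microdilution following CLSI guidelines, taken as the lowest concentration inhibiting bacterial growth. Determined at least three times in independent experiments.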

Escherichia coli [9] = assay: Antibacterial activity against Escherichia coli 202; how it was run: as §2
Neisseria gonorrhoeae [10] = assay: Antibacterial activity against Neisseria gonorrhoeae WHO O; how it was run: as §1
Neisseria gonorrhoeae [11] = assay: Antibacterial activity against Neisseria gonorrhoeae WHO K; how it was run: as §1
Neisseria gonorrhoeae [12] = assay: Antibacterial activity against Neisseria gonorrhoeae WHO E; how it was run: as §1
Acinetobacter baumannii [13] = assay: Antibacterial activity against Acinetobacter baumannii 139; how it was run: as §2
Neisseria gonorrhoeae [14] = assay: Antibacterial activity against Neisseria gonorrhoeae Barla194; how it was run: as §1
Neisseria gonorrhoeae [15] = assay: Antibacterial activity against Neisseria gonorrhoeae WHO B; how it was run: as §1
Streptococcus pneumoniae = assay: Antibacterial activity against Streptococcus pneumoniae ATCC 49169; how it was run: as §2
Neisseria gonorrhoeae [16] = assay: Antibacterial activity against Neisseria gonorrhoeae WHO Q; how it was run: as §1
Pseudomonas aeruginosa [17] = assay: Antibacterial activity against Pseudomonas aeruginosa 143; how it was run: as §2
Staphylococcus aureus [18] = assay: Antibacterial activity against methicillin-resistant Staphylococcus aureus 197; how it was run: as §3
Neisseria gonorrhoeae [19] = assay: Antibacterial activity against Neisseria gonorrhoeae WHO M
How it was run: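 Agar dilution on GC agar base with 2% v/v Vitox and 1% haemoglobin containing graded compound concentrations. Suspensions at 10^5 CFU/mL spotted in duplicate. Incubation 24-48h, 37°C, 5% CO2. MIC taken as the lowest concentration inhibiting growth, determined at least three times in independent experiments.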

Acinetobacter baumannii [20] = assay: Antibacterial activity against Acinetobacter baumannii ATCC 19606; how it was run: as §2
Pseudomonas aeruginosa [21] = assay: Antibacterial activity against Pseudomonas aeruginosa 142; how it was run: as §2
Pseudomonas aeruginosa [22] = assay: Antibacterial activity against Pseudomonas aeruginosa ATCC 27853; how it was run: as §2
Escherichia coli [23] = assay: Antibacterial activity against Escherichia coli ATCC 35218; how it was run: as §2
Escherichia coli [24] = assay: Antibacterial activity against Escherichia coli 203; how it was run: as §2

SMILES: COc1c(N2C[C@@H]3CCCN[C@@H]3C2)c(F)cc2c(=O)c(C(=O)O)cn(C3CC3)c12 [MOXIFLOXACIN]
MIC (Neisseria gonorrhoeae [1]): 0.016 µg/mL (≈ 0.0399 µM)
MIC (Acinetobacter baumannii [2]): 4 µg/mL (≈ 9.96 µM)
MIC (Neisseria gonorrhoeae [3]): 0.03 µg/mL (≈ 0.0747 µM)
MIC (Neisseria gonorrhoeae [4]): 2 µg/mL (≈ 4.98 µM)
MIC (Staphylococcus aureus [5]): 0.06 µg/mL (≈ 0.149 µM)
MIC (Neisseria gonorrhoeae [6]): 0.06 µg/mL (≈ 0.149 µM)
MIC (Neisseria gonorrhoeae [7]): 0.004 µg/mL (≈ 0.00996 µM)
MIC (Staphylococcus aureus [8]): 0.5 µg/mL (≈ 1.25 µM)
MIC (Escherichia coli [9]): 0.5 µg/mL (≈ 1.25 µM)
MIC (Neisseria gonorrhoeae [10]): 0.016 µg/mL (≈ 0.0399 µM)
MIC (Neisseria gonorrhoeae [11]): 2 µg/mL (≈ 4.98 µM)
MIC (Neisseria gonorrhoeae [12]): 0.004 µg/mL (≈ 0.00996 µM)
MIC (Acinetobacter baumannii [13]): 2 µg/mL (≈ 4.98 µM)
MIC (Neisseria gonorrhoeae [14]): 16 µg/mL (≈ 39.9 µM)
MIC (Neisseria gonorrhoeae [15]): 0.008 µg/mL (≈ 0.0199 µM)
MIC (Streptococcus pneumoniae): 0.06 µg/mL (≈ 0.149 µM)
MIC (Neisseria gonorrhoeae [16]): 0.016 µg/mL (≈ 0.0399 µM)
MIC (Pseudomonas aeruginosa [17]): 16 µg/mL (≈ 39.9 µM)
MIC (Staphylococcus aureus [18]): 1 µg/mL (≈ 2.49 µM)
MIC (Neisseria gonorrhoeae [19]): 2 µg/mL (≈ 4.98 µM)
MIC (Acinetobacter baumannii [20]): 0.25 µg/mL (≈ 0.623 µM)
MIC (Pseudomonas aeruginosa [21]): 8 µg/mL (≈ 19.9 µM)
MIC (Pseudomonas aeruginosa [22]): 1 µg/mL (≈ 2.49 µM)

SMILES: CCCCCCCCCN1CCN(c2c(F)cc3c(=O)c(C(=O)O)cn(C4CC4)c3c2OC)CC1
MIC (Acinetobacter baumannii [2]): 64 µg/mL (≈ 131 µM)
MIC (Staphylococcus aureus [5]): 8 µg/mL (≈ 16.4 µM)
MIC (Escherichia coli [23]): 8 µg/mL (≈ 16.4 µM)
MIC (Neisseria gonorrhoeae [6]): 0.25 µg/mL (≈ 0.513 µM)
MIC (Staphylococcus aureus [8]): ≥ 64 µg/mL
MIC (Escherichia coli [9]): 8 µg/mL (≈ 16.4 µM)
MIC (Escherichia coli [24]): > 64 µg/mL
MIC (Acinetobacter baumannii [13]): 64 µg/mL (≈ 131 µM)
MIC (Streptococcus pneumoniae): 2 µg/mL (≈ 4.1 µM)
MIC (Pseudomonas aeruginosa [17]): ≥ 64 µg/mL
MIC (Staphylococcus aureus [18]): > 64 µg/mL
MIC (Acinetobacter baumannii [20]): 64 µg/mL (≈ 131 µM)
MIC (Pseudomonas aeruginosa [21]): ≥ 64 µg/mL
MIC (Pseudomonas aeruginosa [22]): > 64 µg/mL

MIC (Staphylococcus aureus [5]): 0.5 µg/mL (≈ 1.05 µM)
MIC (Escherichia coli [23]): 0.5 µg/mL (≈ 1.05 µM)
MIC (Neisseria gonorrhoeae [6]): 2 µg/mL (≈ 4.19 µM)
MIC (Streptococcus pneumoniae): 1 µg/mL (≈ 2.09 µM)
SMILES: CCOCCOCCN1CCN(c2c(F)cc3c(=O)c(C(=O)O)cn(C4CC4)c3c2OC)CC1

MIC (Staphylococcus aureus [5]): 32 µg/mL (≈ 67.6 µM)
MIC (Escherichia coli [23]): ≥ 64 µg/mL
MIC (Neisseria gonorrhoeae [6]): > 32 µg/mL
MIC (Streptococcus pneumoniae): 2 µg/mL (≈ 4.22 µM)
SMILES: CCCCC(CC)CN1CCN(c2c(F)cc3c(=O)c(C(=O)O)cn(C4CC4)c3c2OC)CC1 (centres undefined)

SMILES: CCCCCCCCCCCN1CCN(c2c(F)cc3c(=O)c(C(=O)O)cn(C4CC4)c3c2OC)CC1
MIC (Acinetobacter baumannii [2]): 64 µg/mL (≈ 124 µM)
MIC (Staphylococcus aureus [5]): 32 µg/mL (≈ 62.1 µM)
MIC (Escherichia coli [23]): 16 µg/mL (≈ 31 µM)
MIC (Neisseria gonorrhoeae [6]): 0.5 µg/mL (≈ 0.97 µM)
MIC (Staphylococcus aureus [8]): 64 µg/mL (≈ 124 µM)
MIC (Escherichia coli [9]): ≥ 64 µg/mL
MIC (Escherichia coli [24]): > 64 µg/mL
MIC (Acinetobacter baumannii [13]): ≥ 64 µg/mL
MIC (Streptococcus pneumoniae): 8 µg/mL (≈ 15.5 µM)
MIC (Pseudomonas aeruginosa [17]): > 64 µg/mL
MIC (Staphylococcus aureus [18]): ≥ 64 µg/mL
MIC (Acinetobacter baumannii [20]): 64 µg/mL (≈ 124 µM)
MIC (Pseudomonas aeruginosa [21]): > 64 µg/mL
MIC (Pseudomonas aeruginosa [22]): > 64 µg/mL

SMILES: CCCCCCCCCCN1CCN(c2c(F)cc3c(=O)c(C(=O)O)cn(C4CC4)c3c2OC)CC1
MIC (Neisseria gonorrhoeae [1]): 1 µg/mL (≈ 1.99 µM)
MIC (Acinetobacter baumannii [2]): 64 µg/mL (≈ 128 µM)
MIC (Neisseria gonorrhoeae [3]): 8 µg/mL (≈ 15.9 µM)
MIC (Neisseria gonorrhoeae [4]): ≥ 64 µg/mL
MIC (Staphylococcus aureus [5]): 32 µg/mL (≈ 63.8 µM)
MIC (Escherichia coli [23]): ≥ 32 µg/mL
MIC (Neisseria gonorrhoeae [6]): 0.12 µg/mL (≈ 0.239 µM)
MIC (Neisseria gonorrhoeae [7]): 0.5 µg/mL (≈ 0.997 µM)
MIC (Staphylococcus aureus [8]): ≥ 64 µg/mL
MIC (Escherichia coli [9]): ≥ 64 µg/mL
MIC (Neisseria gonorrhoeae [10]): 1 µg/mL (≈ 1.99 µM)
MIC (Escherichia coli [24]): > 64 µg/mL
MIC (Neisseria gonorrhoeae [11]): 256 µg/mL (≈ 510 µM)
MIC (Neisseria gonorrhoeae [12]): 0.25 µg/mL (≈ 0.498 µM)
MIC (Acinetobacter baumannii [13]): ≥ 64 µg/mL
MIC (Neisseria gonorrhoeae [14]): 256 µg/mL (≈ 510 µM)
MIC (Neisseria gonorrhoeae [15]): 1 µg/mL (≈ 1.99 µM)
MIC (Streptococcus pneumoniae): > 64 µg/mL
MIC (Neisseria gonorrhoeae [16]): 2 µg/mL (≈ 3.99 µM)
MIC (Pseudomonas aeruginosa [17]): > 64 µg/mL
MIC (Staphylococcus aureus [18]): > 64 µg/mL
MIC (Neisseria gonorrhoeae [19]): ≥ 64 µg/mL
MIC (Acinetobacter baumannii [20]): 64 µg/mL (≈ 128 µM)
MIC (Pseudomonas aeruginosa [21]): > 64 µg/mL
MIC (Pseudomonas aeruginosa [22]): > 64 µg/mL

— ChEMBL document CHEMBL5131404, “Lipophilic quinolone derivatives: Synthesis and in vitro antibacterial evaluation” (2022)
